ROMK mod: modulators of human ROMK potassium channel. P48048. Tet-inducible ROMK, thallium flux fluorescence; actives lie on both sides. B-score at 10 µM. 130,000 tested, 2% active;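 active means signal ratio slope over the read window, or its plate-corrected B-score, at least 3 SD from the plate mean, either direction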;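 further: B-score of the F/F0 ratio slope over 7 to 12 s after thallium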
Target sequence (P48048 whole entry, looked up): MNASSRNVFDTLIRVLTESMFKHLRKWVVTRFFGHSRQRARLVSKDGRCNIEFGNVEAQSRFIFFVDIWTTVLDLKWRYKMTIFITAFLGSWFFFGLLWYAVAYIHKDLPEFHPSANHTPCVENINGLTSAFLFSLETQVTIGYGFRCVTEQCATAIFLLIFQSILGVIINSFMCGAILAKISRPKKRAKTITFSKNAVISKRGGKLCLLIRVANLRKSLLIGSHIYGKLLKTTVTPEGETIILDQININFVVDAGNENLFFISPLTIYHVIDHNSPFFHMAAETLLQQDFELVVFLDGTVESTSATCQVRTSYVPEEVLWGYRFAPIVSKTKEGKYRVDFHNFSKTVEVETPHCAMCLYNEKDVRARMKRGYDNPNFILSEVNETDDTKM
Dynein cargo inh: blocks dynein driven cargo transport along microtubules | 3617.4 mouse cells, GR-EGFP nuclear translocation imaging; test concentration mostly 20 µM; stimulated with dexamethasone, 1 µM; hits give low values | z-score, hits read low | 220,000 tested, 0.47% active | AID 1381;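 active means plate z-score of nuclear minus cytoplasmic receptor signal below a set negative limit, without overly bright fluorescence or cell loss, cut at about -3.5 in these data, passing the limit was not always enough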;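 further: z-score of nuclear minus cytoplasmic ring GR-EGFP intensity difference per well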
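Buffer or medium: tet-free medium with charcoal-stripped serum / Also added: dexamethasone agonist, 1.0 µM final, for 30 min / Timing: induction 48 h, compound 1 h, agonist 30 min / Measured by: high-content fluorescence imaging after fixation / Read-out: nuclear-to-cytoplasmic GR-EGFP distribution per well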
DTT redox prof: compounds producing H2O2 with reducing agent – biochemical, NIH compound library profiling, artefact control for MLSCN library redox annotation, primary screen. DTT-dependent redox cycling H2O2, phenol red/HRP absorbance; 100% = 100 µM peroxide control, 0% = buffer. activation, % at 10 µM. 200,000 tested, 0.03% active. AID 878;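 active means activation of at least 50% relative to the plate's high and low controls in the primary single-dose screen; inactive means activation below 50%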;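 further: compound incubated with DTT at 0.8 mM final as the reducing agent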
Autophagy mod: autophagy modulation, high-content screen. MEF GFP-LC3 puncta imaging; test concentration mostly 10 µM. calls only at 10 µM (by protocol). 190,000 tested, 0.98% active. AID 463193;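 active means percentage of spot-positive cells more than 3 SD above its plate mean, without a fluorescence outlier flag or 80% toxicity; inconclusive means no clear call, values can overlap the other calls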
KCC2 mod: modulates chloride dependent transport by human KCC2. AID 1456. Q9H2X9. B-score of Tl+ flux slope (higher = more flux/activation; lower = inhibition) at 10 µM. KCC2 cells, thallium flux FluoZin-2 fluorescence. 190,000 tested, 2.2% active;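 active means thallium flux slope and its plate-corrected score both differing from the plate sample mean at a set confidence after two filtering rounds, in either direction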;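 further: slope of fluorescence scaled to starting intensity during 10 to 20 s after thallium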
KCC2 secondary: confirmation of human KCC2 transport modulators; shares compounds with KCC2 mod; HEK293-KCC2, thallium flux, FluoZin2 fluorescence; hits give high values; normalised thallium flux (F/F0 slope) at 10 µM; 3,700 tested, 15% active; AID 1713;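 active means thallium flux slope above the same plate's solvent-only control mean plus 3 SD; inconclusive means the two replicate wells disagree; inactive means no significant difference from solvent-only control wells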
KCC2 bumet counter: thallium flux despite bumetanide block in KCC2 cells, secondary assay 3. 3,700 tested, 49% active. normalized thallium flux at 10 µM. HEK293-KCC2 + bumetanide/ouabain, thallium flux FluoZin2; hits give high values. shares compounds with KCC2 mod;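 active means thallium entry rate above the same plate's blocked-transporter control wells by more than 3 SD; inconclusive means the two repeat wells disagree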;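 further: raw slope of fluorescence over initial fluorescence between 10 and 20 s after thallium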
KCC2 secondary2: confirmation of human KCC2 transport modulators; 3,700 tested, 23% active; normalized thallium flux at 10 µM; HEK293-KCC2, thallium flux FluoZin2 fluorescence; actives lie on both sides; F/F0 rise rate, 10–20 s post-thallium; AID 1715; shares compounds with KCC2 mod;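 active means thallium flux slope more than 3 SD above or below the plate's solvent-only control mean, mostly below; inconclusive means the two repeat wells disagreed; inactive means no significant shift from solvent-only controls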
HEK293 Tl flux: parental HEK flux effect, counter-screen. shares compounds with KCC2 mod. HEK293 parental cells, thallium flux FluoZin2, ouabain; baseline-ratio fluorescence slope, 10–20 s after thallium. thallium flux rate (normalised fluorescence) at 10 µM. 3,700 tested, 46% active;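 active means thallium flux rate significantly above the same plate's solvent-only control wells, beyond their mean plus 3 SD; inconclusive means the two replicate wells gave conflicting results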
KCC2 retest ouab: KCC2 (human) modulation, ouabain retest; 3,700 tested, 48% active; HEK293-KCC2, thallium flux FluoZin2 fluorescence; bidirectional: low = inhibitor, high = activator; AID 1717; shares compounds with KCC2 mod; raw Tl+ flux slope (below DMSO = inhibition, above = activation) at 10 µM;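 active means thallium flux slope beyond 3 SD from same-plate DMSO control mean in most replicates, usually higher, sometimes lower; inconclusive means repeat tests gave conflicting results; inactive means no significant difference from controls in most replicates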;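 further: slope of initial-normalized fluorescence between seconds 10 and 20 after thallium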
HEK counter2: parental HEK flux effect, counter-screen 2; shares compounds with KCC2 mod; HEK293 parental, thallium flux FluoZin-2 fluorescence slope; thallium flux slope at 10 µM; 3,700 tested, 33% active; AID 1718;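 active means thallium flux slope above the same plate's solvent-control mean plus 3 SD in both duplicate wells; inconclusive means duplicate wells that disagreed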;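 further: run without ouabain in cells lacking the KCC2 cotransporter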
Of the large screens only hits and unclear results are named; the others gave an inactive call (follow-up assays come after a bar, where shown). A selection: hits, their analogues and other compounds. The true share with any hit is near 4.1%.

COc1ccc(C2CC(c3ccc4ccccc4c3)=NN2C(=O)CN2CCC(C(N)=O)CC2)cc1 (stereo unspecified)	none
Cc1ccc(CCNC(=O)c2ccc(CS(=O)(=O)Cc3ccccc3F)o2)cc1	KCC2 mod -6.82 | KCC2 secondary inactive | KCC2 bumet counter inconclusive | KCC2 secondary2 inconclusive | HEK293 Tl flux inactive | KCC2 retest ouab inactive | HEK counter2 inactive
O=C(NC1CCCCCC1)C1CCN(c2nc3ccccc3o2)CC1	none (no result: KCC2 mod) | KCC2 secondary inactive | KCC2 bumet counter inactive | KCC2 secondary2 inconclusive | HEK293 Tl flux inactive | KCC2 retest ouab 0.018 | HEK counter2 inactive
Cc1sc2ncnc(SCC(=O)Nc3nc(-c4ccc(F)c(F)c4)cs3)c2c1C	KCC2 mod 45 | KCC2 secondary 0.026 | KCC2 bumet counter 0.078 | KCC2 secondary2 0.046 | HEK293 Tl flux 0.04 | KCC2 retest ouab 0.072 | HEK counter2 0.022
COc1ccc(C(=O)NC(=S)NNC(=O)[C@H]2C[C@@H]2c2ccccc2)cc1OC	none (no result: ROMK mod, DTT redox prof, Autophagy mod)
O=C(Cn1ncc(N2CCOCC2)c(Cl)c1=O)c1ccc(Cl)cc1	none
Fc1ccccc1C1c2cccn2CCN1C(=S)Nc1ccc(Br)cc1 (stereo unspecified)	none
Cc1cccc(N/C(=N\S(=O)(=O)c2ccccc2)C(F)(F)F)c1	none (no result: ROMK mod, KCC2 mod) | KCC2 secondary inactive | KCC2 bumet counter inconclusive | KCC2 secondary2 inactive | HEK293 Tl flux 0.01 | KCC2 retest ouab inactive | HEK counter2 inactive
COC(=O)/C(=C\c1ccc(O)cc1)c1nc2ccccc2[nH]1	none
C=CCN1C(=O)N(/C=C/C)c2cccc3cccc1c23	KCC2 mod 7.6 | KCC2 secondary inactive | KCC2 bumet counter inactive | KCC2 secondary2 inactive | HEK293 Tl flux 0.0057 | KCC2 retest ouab inactive | HEK counter2 inactive
CCOC(=O)Cc1cc(=O)n2[nH]c(-c3ccccc3)c(-c3ccccc3)c2n1	KCC2 mod 6 | KCC2 secondary inactive | KCC2 bumet counter 0.018 | KCC2 secondary2 inactive | HEK293 Tl flux 0.014 | KCC2 retest ouab inconclusive | HEK counter2 0.014
CCCCOc1c(Br)cc(/C=N/O)cc1OCC	none
CCOC(=O)N1CCC(NC(=O)C2CCN(C(=O)c3cc4sccc4n3CC)CC2)CC1	none (no result: ROMK mod, DTT redox prof, Autophagy mod)
Cc1sc2nc(SCc3nnc(-c4cccs4)o3)n(C3CCCC3)c(=O)c2c1C	KCC2 mod 10 | KCC2 secondary 0.017 | KCC2 bumet counter 0.046 | KCC2 secondary2 inactive | HEK293 Tl flux 0.019 | KCC2 retest ouab inactive | HEK counter2 0.014
Cc1ccc(Nc2nc3ccccc3c(=O)s2)cc1C	KCC2 mod 17 | KCC2 secondary inactive | KCC2 bumet counter 0.031 | KCC2 secondary2 0.043 | HEK293 Tl flux 0.026 | KCC2 retest ouab 0.039 | HEK counter2 0.028
O=C(NC(=S)Nc1cc(C(F)(F)F)ccc1N1CCOCC1)c1ccco1	KCC2 mod 88.9 (no result: ROMK mod, DTT redox prof, Autophagy mod) | KCC2 secondary 0.0224 | KCC2 bumet counter 0.114 | KCC2 secondary2 inactive | HEK293 Tl flux inconclusive | KCC2 retest ouab 0.0758 | HEK counter2 0.0258
O=[N+]([O-])c1ccc(OCC2CC(c3ccccc3)=NO2)cc1 (stereo unspecified)	none (no result: DTT redox prof, Autophagy mod)
CC1CCCC/C1=N\NC(=S)Nc1ccccc1 (stereo unspecified)	KCC2 mod 9.5 | KCC2 secondary 0.013 | KCC2 bumet counter 0.053 | KCC2 secondary2 inactive | HEK293 Tl flux 0.019 | KCC2 retest ouab 0.048 | HEK counter2 0.013
S=c1[nH]nc(Cc2cccc3ccccc23)o1	KCC2 mod -8.04 | KCC2 secondary inactive | KCC2 bumet counter inactive | KCC2 secondary2 0.0153 | HEK293 Tl flux inactive | KCC2 retest ouab inconclusive | HEK counter2 inactive
CCCN(CCC)C(=O)CSc1nc2c(sc(=S)n2-c2ccc(OCC)cc2)c(=O)[nH]1	none
CCOC(=O)c1c(C)[nH]c(N=Nc2ccccc2)c1C	KCC2 mod 5.2 (no result: ROMK mod) | KCC2 secondary inactive | KCC2 bumet counter 0.0097 | KCC2 secondary2 inactive | HEK293 Tl flux 0.0091 | KCC2 retest ouab inconclusive | HEK counter2 inconclusive
COc1ccc(-n2c(SCC(=O)N3CCN(c4ccccc4)CC3)nc3c(c2=O)SCC3)cc1	KCC2 mod -7.3 (no result: ROMK mod) | KCC2 secondary inactive | KCC2 bumet counter inactive | KCC2 secondary2 0.024 | HEK293 Tl flux inconclusive | KCC2 retest ouab 0.012 | HEK counter2 inactive
O=C(O)c1cc([N+](=O)[O-])ccc1NCc1ccccc1Cl	KCC2 mod -4.5 | KCC2 secondary inconclusive | KCC2 bumet counter 0.0056 | KCC2 secondary2 0.022 | HEK293 Tl flux inconclusive | KCC2 retest ouab 0.011 | HEK counter2 inactive
Cn1nnnc1N=N/C(=N/Nc1ccccc1)c1ccccc1	KCC2 mod 60 (no result: ROMK mod, DTT redox prof, Autophagy mod) | KCC2 secondary 0.026 | KCC2 bumet counter 0.094 | KCC2 secondary2 0.057 | HEK293 Tl flux 0.044 | KCC2 retest ouab 0.052 | HEK counter2 0.045
C=CCn1cnc2scc(-c3ccc(CC)cc3)c2c1=O	KCC2 mod -4.1 | KCC2 secondary inactive | KCC2 bumet counter inactive | KCC2 secondary2 inactive | HEK293 Tl flux inactive | KCC2 retest ouab inactive | HEK counter2 inactive
Cc1cc(C)cc(OC(=O)C23CCC(C)(C(=O)O2)C3(C)C)c1 (stereo unspecified)	none
O=C(CSc1ccsc1[N+](=O)[O-])N1CCN(c2ccccn2)CC1	none
Fc1cccc(F)c1/C=N/NC(=S)Nc1cccnc1	KCC2 mod 5.2 | KCC2 secondary inactive | KCC2 bumet counter 0.012 | KCC2 secondary2 inactive | HEK293 Tl flux 0.012 | KCC2 retest ouab inconclusive | HEK counter2 inactive
